Test results from ChEMBL document CHEMBL1129982, “Structure-activity relationships in a series of orally active gamma-hydroxy butenolide endothelin antagonists” (J Med Chem, 1997).

Key:
[1] = target: T1, Endothelin receptor type B (Homo sapiens, UniProt P24530); test: Binding affinity against human cloned Endothelin B receptor expressed in CHO-K1 cells; format: cell-based
T1 sequence (P24530 whole entry): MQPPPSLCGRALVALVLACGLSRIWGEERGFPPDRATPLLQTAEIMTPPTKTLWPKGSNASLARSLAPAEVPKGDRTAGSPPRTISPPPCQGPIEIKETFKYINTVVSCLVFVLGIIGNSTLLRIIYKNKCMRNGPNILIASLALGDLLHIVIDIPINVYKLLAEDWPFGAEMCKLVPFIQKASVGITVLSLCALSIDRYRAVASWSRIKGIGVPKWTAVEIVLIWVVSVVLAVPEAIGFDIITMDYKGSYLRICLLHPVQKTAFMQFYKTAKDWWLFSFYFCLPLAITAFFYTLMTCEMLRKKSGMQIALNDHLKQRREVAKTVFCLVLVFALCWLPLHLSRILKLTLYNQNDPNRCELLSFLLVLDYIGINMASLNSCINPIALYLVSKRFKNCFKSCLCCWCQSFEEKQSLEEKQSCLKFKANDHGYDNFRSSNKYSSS
Procedure, shortened: (§1)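 Radioligand binding to cloned human ETA (Ltk⁻ cells) and ETB (CHO-K1 cells) receptors. […] Selectivity expressed as ETB IC50/ETA IC50.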

[2] = target: T2, Endothelin-1 receptor (Homo sapiens, UniProt P25101); test: Binding affinity against human cloned endothelin A receptor expressed in LTK-cells; format: cell-based
T2 sequence (P25101 whole entry): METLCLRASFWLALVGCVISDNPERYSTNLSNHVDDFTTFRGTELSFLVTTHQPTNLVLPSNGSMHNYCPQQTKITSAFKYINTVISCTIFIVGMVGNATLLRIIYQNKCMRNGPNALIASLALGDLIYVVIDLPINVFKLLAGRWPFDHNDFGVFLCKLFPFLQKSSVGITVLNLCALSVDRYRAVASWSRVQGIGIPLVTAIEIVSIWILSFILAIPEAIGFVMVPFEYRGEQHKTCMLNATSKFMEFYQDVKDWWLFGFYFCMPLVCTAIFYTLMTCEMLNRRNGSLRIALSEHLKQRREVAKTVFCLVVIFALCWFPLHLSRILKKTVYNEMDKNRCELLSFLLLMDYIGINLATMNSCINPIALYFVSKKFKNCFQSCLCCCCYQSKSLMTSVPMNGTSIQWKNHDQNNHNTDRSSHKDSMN
Procedure, shortened: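 Radioligand binding to cloned human ETA (Ltk⁻ cells) and ETB (CHO-K1 cells) receptors. Selectivity expressed as ETB IC50/ETA IC50.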

[3] = target: Endothelin receptor, ET-A/ET-B (Homo sapiens) (UniProt P24530+P25101); test: Selectivity of compound on ET B with respect to ET A receptor; format: protein assay; procedure, shortened: as §1
[4] = target: T1, Endothelin receptor type B; test: Inhibition of Endothelin B receptor mediated (ET-3) release of arachidonic acid from human cloned receptors expressed in CHO-K1 cells; format: cell-based
Procedure, shortened: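 Arachidonic acid release assay. ETA: rabbit renal artery vascular smooth muscle cells stimulated with ET-1. ETB: recombinant human receptors in CHO-K1 cells stimulated with ET-3.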

In the case of `CSc1ccc(C2(O)OC(=O)C(c3ccc4c(c3)OCO4)=C2Cc2ccccc2)cc1` (stereo not given), the IC50 [1] is reported as > 2.5 µM and the IC50 [2] is reported as 0.17 µM.

An IC50 [1] of 5.2 µM and an IC50 [2] of 0.046 µM were found for `COc1ccc(C2(O)OC(=O)C(c3cc(OC)cc(OC)c3)=C2Cc2ccccc2)cc1` (stereo not given) in this work.

An IC50 [1] of 1.8 µM and an IC50 [2] of 0.028 µM were found for `COc1ccc(C2(O)OC(=O)C(c3ccc4c(c3)OCO4)=C2Cc2ccc(N(C)C)cc2)cc1` (stereo not given) in this work.

An IC50 [2] of 0.32 µM was found for `CCC1=C(c2ccc3c(c2)OCO3)C(=O)OC1(O)c1ccc(OC)cc1` (stereo not given) in this work.

An IC50 [1] of 0.445 µM, an IC50 [2] of 0.00012 µM and a Selectivity [3] of 3700 were found for `CCOc1cc(CC2=C(c3ccc4c(c3)OCO4)C(=O)OC2(O)c2ccc(OC)cc2)cc(OCC)c1OCC` (stereo not given) in this work.

`COc1ccc(C2(O)OC(=O)C(c3ccc4c(c3)OCO4)=C2Cc2cccnc2)cc1` (stereo not given) was tested, and the IC50 [1] was > 2.5 µM and the IC50 [2] was 0.04 µM.

An IC50 [2] of 0.0018 µM was found for `COc1ccc(C2(O)OC(=O)C(c3ccc4c(c3)OCO4)=C2Cc2cc(OC)c(OC)cc2OC)cc1` (stereo not given) in this work.

An IC50 [1] of 1.41 µM and an IC50 [2] of 0.0082 µM were found for `COc1ccc(C2(O)OC(=O)C(c3cc(OC)c4c(c3)OCO4)=C2Cc2ccccc2)cc1C` (stereo not given) in this work.

An IC50 [1] of 17 µM and an IC50 [2] of 0.8 µM were found for `COc1ccc(C2(O)OC(=O)C(c3ccc4c(c3)OCO4)=C2Cc2ccc([N+](=O)[O-])cc2)cc1` (stereo not given) in this work.

An IC50 [1] of 2 µM and an IC50 [2] of 0.012 µM were found for `COc1ccc(C2(O)OC(=O)C(c3ccc4c(c3)OCO4)=C2Cc2ccc(OC)c(OC)c2OC)cc1` (stereo not given) in this work.

An IC50 [2] of 0.0012 µM was found for `COc1ccc(C2(O)OC(=O)C(c3ccc4c(c3)OCO4)=C2Cc2ccc(NC(C)=O)cc2)cc1` (stereo not given) in this work.

An IC50 [1] of 0.64 µM and an IC50 [2] of 0.0067 µM were found for `COc1ccc(C2(O)OC(=O)C(c3cc(OC)c4c(c3)OCO4)=C2Cc2ccccc2)cc1` (stereo not given) in this work.

An IC50 [1] of 3 µM and an IC50 [2] of 0.004 µM were found for `COc1ccc(C2(O)OC(=O)C(c3ccc4c(c3)OCO4)=C2Cc2ccc(S(C)(=O)=O)cc2)cc1` (stereo not given) in this work.

An IC50 [1] of 3.2 µM and an IC50 [2] of 0.01 µM were found for `COc1ccc(C2(O)OC(=O)C(c3ccc4c(c3)OCO4)=C2Cc2nccc3ccccc23)cc1` (stereo not given) in this work.

With `COc1ccc(C2OC(=O)C(c3ccc4c(c3)OCO4)=C2Cc2ccccc2)cc1` (stereo not given) the IC50 [1] was > 2.5 µM and the IC50 [2] was 0.7 µM.

An IC50 [2] of 0.016 µM was found for `COc1ccc(C2(O)OC(=O)C(c3ccc4c(c3)OCO4)=C2Cc2ccc3c(c2)OCO3)cc1` (stereo not given) in this work.

An IC50 [1] of 16 µM and an IC50 [2] of 0.014 µM were found for `COc1ccc(C2(O)OC(=O)C(c3ccc4c(c3)OCO4)=C2Cc2cc(OC)c3c(c2)OCO3)cc1` (stereo not given) in this work.

For `O=C1OC(O)(c2ccc(C(=O)O)cc2)C(Cc2ccccc2)=C1c1ccc2c(c1)OCO2` (stereo not given), the IC50 [1] was > 2.5 µM and the IC50 [2] was > 25 µM.

An IC50 [2] of 0.019 µM was found for `O=C1OC(O)(c2ccc3c(c2)OCO3)C(Cc2ccccc2)=C1c1ccc2c(c1)OCO2` (stereo not given) in this work.

For `COc1ccc(C2(O)OC(=O)C(c3ccc4c(c3)OCO4)=C2Cc2cccc3ccccc23)cc1` (stereo not given), the IC50 [1] was > 2.5 µM and the IC50 [2] was 0.018 µM.

An IC50 [2] of 0.95 µM was found for `O=C1OC(O)(c2ccc(OCc3ccccc3)cc2)C(Cc2ccccc2)=C1c1ccc2c(c1)OCO2` (stereo not given) in this work.

An IC50 [2] of 0.07 µM was found for `COc1ccc(C2(O)OC(=O)C(c3ccc(OC)c(OC)c3)=C2Cc2ccccc2)cc1` (stereo not given) in this work.

An IC50 [2] of 0.035 µM was found for `COc1ccc(C2(O)OC(=O)C(c3ccc4c(c3)OCO4)=C2CC2CCCCCC2)cc1` (stereo not given) in this work.

An IC50 [1] of 1.6 µM and an IC50 [2] of 0.0075 µM were found for `COc1ccc(C2(O)OC(=O)C(c3ccc4c(c3)OCO4)=C2Cc2ccc3c(c2)OCCO3)cc1` (stereo not given) in this work.

An IC50 [2] of 0.2 µM was found for `COc1ccc(C2(O)OC(=O)C(c3ccc4c(c3)OCO4)=C2Cc2ccc(-c3ccccc3)cc2)cc1` (stereo not given) in this work.

An IC50 [4] of 8.2 µM was found for `COc1ccc(C(=O)/C(Cc2ccc(NC(C)=O)cc2)=C(\C(=O)O)c2ccc3c(c2)OCO3)cc1` in this work.

An IC50 [1] of 0.18 µM was found for `COc1ccc(C2(O)OC(=O)C(c3cc(OC)c4c(c3)OCO4)=C2Cc2cc(OC)c(OC)c(OC)c2)cc1C` (stereo not given) in this work.

In the case of `COc1ccc(C2(OC)OC(=O)C(c3ccc4c(c3)OCO4)=C2Cc2cc(OC)c(OC)c(OC)c2)cc1` (stereo not given), the IC50 [1] is reported as > 2.5 µM and the IC50 [2] is reported as 0.6 µM.

With `COc1ccc(C2(O)OC(=O)C(c3ccc4c(c3)OCO4)=C2Cc2cccc([N+](=O)[O-])c2)cc1` (stereo not given) the IC50 [1] was > 25 µM and the IC50 [2] was 0.07 µM.

For `COc1ccc(C2(O)OC(=O)C(c3ccc4c(c3)OCO4)=C2Cc2ccccc2)c(OC)c1` (stereo not given), the IC50 [1] was > 2.5 µM and the IC50 [2] was 0.013 µM.

For `COc1ccc(C2(O)OC(=O)C(c3ccc4c(c3)OCO4)=C2Cc2cccc(C(=O)O)c2)cc1` (stereo not given), the IC50 [1] was > 2.5 µM and the IC50 [2] was 0.05 µM.

An IC50 [2] of 0.3 µM was found for `COc1ccc(C2(O)OC(=O)C(c3ccc(OC)cc3OC)=C2Cc2ccccc2)cc1` (stereo not given) in this work.

With `COc1ccc(C2(OC)OC(=O)C(c3ccc4c(c3)OCO4)=C2Cc2ccccc2)cc1` (stereo not given) the IC50 [1] was > 25 µM and the IC50 [2] was 0.3 µM.
